Screens deposited in PubChem by several laboratories.
A selection: hits, their analogues and other compounds. The true share with any hit is near 2.1%.
B2AR ag: activates human beta-2 adrenergic receptor causing internalization; Am2.2-beta2AR cells, FAP receptor internalization, flow cytometry; response, % (test concentration not listed); 340,000 compounds, 0.43% hits; AID 504454;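 active = response above a set limit, near 3 SD of response in nonfluorescent compounds, cut at about 42% in these data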
aDG glyco up: alpha-DG glycosylation activation | activation, % at 10 µM | 360,000 compounds, 0.22% hits | Pro5-aDG cells, alpha-DG glycosylation AlphaScreen (IIH6); 0% Pro5, 100% B10-LARGE cell signal | AID 624168;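 active = activation of at least 8% versus controls, or a plate z-score of at least 8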;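 note: Pro5 are CHO cells carrying HIG-tagged alpha-DG that lacks glycosylation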
PfG6PD inh: PfG6PD (Plasmodium falciparum) enzyme inhibition. PfGluPho enzyme, NADPH resazurin-diaphorase fluorescence. inhibition, % at 20 µM. AID 504690. 350,000 compounds, 0.78% hits;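 active = inhibition reaching at least a set limit at 20 µM in the primary screen, cut at about 59% in these data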;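 note: 0% = DMSO wells with substrate and 100% = DMSO wells lacking glucose-6-phosphate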
HKDC1 inhibitor: inhibitors of human hexokinase HKDC1; Q2TB90; recombinant HKDC1, G6PDH/diaphorase resazurin coupled fluorescence; inhibition, % at 20 µM; 340,000 compounds, 0.16% hits; AID 493160;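 active = inhibition above about 35% when tested at 20 µM, limit read from the data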;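 note: plate controls were DMSO wells with enzyme for no effect and DMSO wells lacking enzyme for full effect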
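Material: recombinant HKDC1 hexokinase; Amount: HKDC1 at 5 µg/mL; Medium: Tris pH 8.0 buffer with MgCl2, Tween-20, BSA, BME; Schedule: 90 min reaction incubation at room temperature, dark; Technique: coupled resazurin fluorescence, excitation 525 nm, emission 613 nm.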
UCH37 inh: human UCH37 deubiquitinating enzyme inhibition; Q9Y5K5; purified proteasome/UCH37, Ub-AMC cleavage fluorescence; inhibition, % (test concentration not listed); 330,000 compounds, 0.33% hits; AID 588478;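 active = mean inhibition over replicate wells above about 20%, limit read from the data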;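 note: 0% = compound-free wells with enzyme and 100% = wells lacking proteasome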
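Material: human UCH37 enzyme supplied as purified proteasome complex / Amount: 0.15 nM proteasome as dispensed / Buffer or medium: pH 7.4 Tris-HCl (50 mM) with ovalbumin, ATP-MgCl2, DTT / Times: preincubation 30 min, reaction 25 min, room temperature / Technique: AMC fluorescence from Ub-AMC cleavage, excitation 355 nm, emission 460 nm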
Cardio protect: modulators protecting cardiomyocytes from myocardial damage. AID 588492. 360,000 compounds, 0.63% hits. H9c2 cardiomyocytes, H2O2 injury protection, ATPLite, 2 h. protection from H2O2 cell death, % at 20 µM;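 active = compounds giving at least 50% protection of heart cells from peroxide-induced death in the single-dose screen, raw or plate-pattern-corrected value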;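 note: 0% = DMSO wells with peroxide and 100% = DMSO wells without peroxide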
PfG6PD confirm: confirmation of Plasmodium falciparum G6PD inhibitors; shares compounds with PfG6PD inh; recombinant PfGluPho, NADPH-diaphorase-resazurin fluorescence; inhibition, % at 20 µM; 2,400 compounds, 34% hits; AID 504753;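 active = inhibition of at least 50% at 20 µM in any single replicate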;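 note: 0% = DMSO with substrate and 100% = DMSO lacking glucose-6-phosphate substrate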
Diaphorase 10uM: diaphorase inhibition or oxidation at 10 uM NADPH; shares compounds with PfG6PD inh; diaphorase-coupled resazurin reduction, fluorescence, NADPH 10 uM; inhibition, % at 20 µM; 820 compounds, 39% hits; AID 504862;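 active = average inhibition reaching 50% or more with the compound at 20 µM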;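 note: resorufin red fluorescence formed as diaphorase reduces resazurin using NADPH; 0% = DMSO with enzyme and 100% = DMSO without enzyme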
Diaphorase 30uM: inhibits diaphorase or oxidizes, flagging false PfG6PD hits. shares compounds with PfG6PD inh. Diaphorase/resazurin coupled assay, resorufin fluorescence, 30 uM NADPH. inhibition, % at 20 µM. 820 compounds, 29% hits;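 active = inhibition averaging 50% or more, tested at 20 µM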;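 note: 0% = DMSO with enzyme and 100% = DMSO wells lacking diaphorase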
The depositor's hits bear a star; i = inactive; / = not tested or not shown.

SMILES	B2AR ag	aDG glyco up	PfG6PD inh	HKDC1 inhibitor	UCH37 inh	Cardio protect	PfG6PD confirm	others
CCOC(=O)c1c(C)n(-c2ccc(C)cc2)c2c(C(C(C)=O)C(=O)O)c(Br)c(O)c(O)c12 (stereo not drawn)	-1	1	105*	11	4	-22	101*	Diaphorase 10uM=46;Diaphorase 30uM=26
O=S(=O)(N=C1C=CC(=NS(=O)(=O)c2ccccc2)c2ccccc21)c1ccccc1	/	1	62*	/	/	-23	35
CCOc1ccccc1/C=N/NC(=O)c1ccc(Cn2cc([N+](=O)[O-])cn2)o1	4	0	61*	-2	/	20	35
O=C(Cn1ccc(=O)[nH]c1=O)c1ccc([N+](=O)[O-])o1	/	1	59*	/	/	40	33
Fc1ccc(C=Nc2c(-c3ccc(F)cc3)nc3n2CCS3)cc1	/	/	/	/	6	/	/
O=C(CCCC(=O)NN=Cc1ccccc1Cl)NN=Cc1ccccc1Cl	0	1	86*	6	/	14	42
Cc1c(O)c(CN2CCCCC2)cc2c3c(c(=O)oc12)CCC3	2	0	17	1	i	6	/
CCC(c1nnnn1-c1c(C)cccc1C)N1CCN(c2cccc(C(F)(F)F)n2)CC1 (stereo not drawn)	/	0	/	/	/	/	/
CCOc1ccc(Oc2c(C=NNC(=O)COc3ccccc3OC)c(C)nn2-c2ccccc2)cc1	/	/	/	/	5	/	/
COc1ccccc1NC(=O)C(=O)NN=C(C)CC(=O)Nc1ccccc1C(F)(F)F	/	/	/	/	1	/	/
COC(=O)COc1ccc(C=NNS(=O)(=O)c2ccccc2)cc1	/	/	/	/	3	/	/
O=S(=O)(NN=Cc1ccc2c(c1)OCO2)c1ccc(Br)cc1	/	/	/	/	6	/	/
CCOc1cccc(-c2c(C(=O)N/N=C/c3sccc3C)nnn2-c2nonc2N)c1	-6	0	87*	5	/	8	32
O=C(N/N=C/C=C/c1ccccc1[N+](=O)[O-])c1cc(-c2cccnc2)nc2ccccc12	1	0	-8	-6	/	49	/
Cc1nc2ccccc2c(=O)n1N=Cc1ccccc1	/	/	/	/	0	/	/
O=C1SC(SC(=Nc2ccccc2)Nc2ccccc2)C(=O)N1c1ccccc1 (stereo not drawn)	-2	0	60*	-8	4	-1	19
COc1ccc(/C=C/c2nc3ccccc3n2Cc2ccccc2OC)cc1	-8	1	76*	-5	-224	-30	22
CC1CC(=NN2C(=O)CSC2=S)CC(C)(C)C1 (stereo not drawn)	/	/	/	/	6	/	/
COc1cccc(N2[C@@H](CC(=O)O)c3cc(C(F)(F)F)ccc3S2(=O)=O)c1	3	0	72*	2	0	-5	26
COc1ccccc1Cn1c(/C=C/c2ccccc2)nc2ccccc21	-20	0	67*	3	i	-25	3
COc1ccc(C(=O)CC(=O)c2ccc(C(C)(C)C)cc2)cc1	3	0	-9	-7	/	24	/
CCOc1ccc(S(=O)(=O)NCCC(=O)NCCc2ccc(OCC)c(OCC)c2)cc1	-7	0	6	-4	2	-4	/
NC(=S)NN=Cc1c[nH]c2nccnc12	/	0	76*	/	/	-2	17
COCCN(Cc1nc2ccccc2c(=O)[nH]1)C(=O)COc1c(C)cc(Cl)cc1C	-8	0	72*	3	-2	7	35
COc1ccc(C=NN2CCN(c3ccncc3S(=O)(=O)N3CCCCC3)CC2)cc1	/	/	/	/	2	/	/
O=C(COc1ccc([N+](=O)[O-])cc1)Nc1cccnc1	-4	0	9	-6	2	2	/
COc1ccc(Br)cc1C1CC(=O)N2CN(C)CSC2=C1C#N (stereo not drawn)	5	0	65*	16	-1	6	25
COc1cccc(/C=N/N2CCOCC2)c1O	6	0	11	-9	/	-16	/
Cn1c(=O)c2nnn(/N=C(\c3ccccc3)C3CC3)c2n(C)c1=O	-7	0	3	-8	/	-11	/
